The nature of data set [1]: Antioxidant activity assessed as DPPH radical scavenging activity at 80 ug/ml after 20 mins by spectrophotometry relative to control. The class given is physicochemical. Summed up: (§1)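 Radical scavenging measured in vitro by DPPH and by hydroxyl radical scavenging assays. Each run in triplicate at five concentrations, reported as mean ± SD of three replicates.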
On the technique in general: The DPPH test is a chemical assay of radical scavenging.

Data set [2] is described as follows: Antioxidant activity assessed as DPPH radical scavenging activity at 60 ug/ml after 20 mins by spectrophotometry relative to control. The class given is physicochemical. In short, it runs like this:
as §1

Data set [3] in a line: Antioxidant activity assessed as DPPH radical scavenging activity at 20 ug/ml after 20 mins by spectrophotometry relative to control. The class given is physicochemical. Summed up: as §1
A short description of data set [4]: Antioxidant activity assessed as DPPH radical scavenging activity at 100 ug/ml after 20 mins by spectrophotometry relative to control. It counts as physicochemical. In short, it runs like this:
as §1

Data set [5] can be described thus: Antioxidant activity assessed as DPPH radical scavenging activity at 40 ug/ml after 20 mins by spectrophotometry relative to control. The class given is physicochemical. In short, it runs like this: as §1
A short description of data set [6]: Antioxidant activity assessed as hydroxyl radical scavenging activity at 100 ug/ml after 60 mins relative to control. It counts as physicochemical. The settings on record: 1 h. In short, it runs like this:
as §1

The nature of data set [7]: Antioxidant activity assessed as hydroxyl radical scavenging activity at 20 ug/ml after 60 mins relative to control. The note with it: 1 h. The class given is physicochemical. In short, it runs like this:
as §1

Data set [8] can be described thus: Antioxidant activity assessed as hydroxyl radical scavenging activity at 80 ug/ml after 60 mins relative to control. The class given is physicochemical. The note with it: 1 h. In short, it runs like this: as §1
A short description of data set [9]: Antioxidant activity assessed as hydroxyl radical scavenging activity at 60 ug/ml after 60 mins relative to control. The class given is physicochemical. The note with it: 1 h. Summed up: as §1
Data set [10] can be described thus: Antioxidant activity assessed as hydroxyl radical scavenging activity at 40 ug/ml after 60 mins relative to control. The class given is physicochemical. The settings on record: 1 h. In short, it runs like this:
as §1

The test system of the next data set is Aspergillus niger. Nature of the data set: Antimicrobial activity against Aspergillus niger after 72 hrs by broth dilution method. The class given is functional. In short, it runs like this:
(§2)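 MIC by broth dilution in triplicate, reported as mean ± SD. Panel: bacteria S. aureus, S. pyogenes, E. coli; fungi C. neoformans, A. niger, A. flavus. Ciprofloxacin served as positive control for bacteria and nystatin for fungi. DMSO was the solvent and solvent control.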
(In broth dilution the organism is exposed to a series of concentrations in liquid medium.)

In a further data set the test system is Aspergillus flavus. Nature of the data set: Antimicrobial activity against Aspergillus flavus after 72 hrs by broth dilution method. It counts as functional. Summed up: as §2
The next data set deals with Escherichia coli. Nature of the data set: Antimicrobial activity against Escherichia coli after 24 hrs by broth dilution method. It counts as functional. Summed up: as §2
The next data set relates to Streptococcus pyogenes. Nature of the data set: Antimicrobial activity against Streptococcus pyogenes after 24 hrs by broth dilution method. It counts as functional. In short, it runs like this: as §2
In the next data set the test system is Cryptococcus neoformans. Kind of data set: Antimicrobial activity against Cryptococcus neoformans after 72 hrs by broth dilution method. It counts as functional. In short, it runs like this:
as §2

The subject of the next data set is Staphylococcus aureus. Nature of the data set: Antimicrobial activity against Staphylococcus aureus after 24 hrs by broth dilution method. It counts as functional. Summed up: as §2

In brackets after ≈: the same amount, converted by molar mass.

For `O=C1O[C@H]([C@@H](O)CO)C(O)=C1O` [ASCORBIC ACID], the Activity amounted to 24.25% in data set [1]; 21.98% in data set [2]; 15.08% in data set [3]; 28.65% in data set [4]; 16.87% in [5].

`COc1ccc(O)c(C(C)(C)C)c1.COc1ccc(O)cc1C(C)(C)C` [BUTYLATED HYDROXYANISOLE]: the Activity in [6] is 36.87%; in data set [7], 13.87%; in data set [8], 32.03%; in data set [9], 25.58%; in data set [10], 17.95%.

Regarding `CCOC(=O)[C@@H]1CC(=O)c2sccc2[C@H]1c1ccc(OC)c(OC)c1`, the MIC was found to be 25 µg/mL (≈ 69.4 µM) against Aspergillus niger; 50 µg/mL (≈ 139 µM) against Aspergillus flavus; 25 µg/mL (≈ 69.4 µM) against Escherichia coli; 50 µg/mL (≈ 139 µM) with Streptococcus pyogenes; 25 µg/mL (≈ 69.4 µM) in the data set with Cryptococcus neoformans; 50 µg/mL (≈ 139 µM) against Staphylococcus aureus. The Activity is 34.02% in data set [6]; 22.87% in [1]; 12.23% in [7]; 30.37% in data set [8]; 20.93% in [2]; 14.65% in data set [3]. Further, the Activity in data set [9] worked out at 24.07%; in data set [4] it was 25.54%; in [10], 16.64%; in data set [5], 14.76%.

Take `CCOC(=O)C1C(C(=O)c2cccs2)C1c1ccc(OC)c(OC)c1` (configuration not stated): the MIC in the data set with Aspergillus niger was determined as 25 µg/mL (≈ 69.4 µM); in the data set on Aspergillus flavus, 50 µg/mL (≈ 139 µM); with Escherichia coli it was 25 µg/mL (≈ 69.4 µM); against Streptococcus pyogenes it was 50 µg/mL (≈ 139 µM); against Cryptococcus neoformans, 25 µg/mL (≈ 69.4 µM); against Staphylococcus aureus, 25 µg/mL (≈ 69.4 µM).

For `CCOC(=O)[C@@H]1CC(=O)c2sccc2[C@H]1c1ccc(OC)cc1OC`, the MIC against Aspergillus niger stood at 100 µg/mL (≈ 277 µM); with Aspergillus flavus it was 75 µg/mL (≈ 208 µM); in the data set on Escherichia coli, 75 µg/mL (≈ 208 µM); against Streptococcus pyogenes, 50 µg/mL (≈ 139 µM); against Cryptococcus neoformans it was 50 µg/mL (≈ 139 µM); in the data set with Staphylococcus aureus, 50 µg/mL (≈ 139 µM). The Activity in [6] was 26.82%; in data set [1], 18.64%; in data set [7], 10.05%; in data set [8] it was 23.87%; in [2], 14.98%; in data set [3], 9.76%. Also, the Activity in [9] came to 19.87%; in data set [4] it was 20.76%; in data set [10], 12.76%; in data set [5], 11.76%.

For `CCOC(=O)C1C(C(=O)c2cccs2)C1c1ccc(OC)cc1` (configuration not stated), the minimal inhibitory concentration (MIC) turned out to be 100 µg/mL (≈ 303 µM) against Aspergillus niger; 100 µg/mL (≈ 303 µM) against Aspergillus flavus; 50 µg/mL (≈ 151 µM) in the data set on Escherichia coli; 50 µg/mL (≈ 151 µM) in the data set on Streptococcus pyogenes; 50 µg/mL (≈ 151 µM) in the data set on Cryptococcus neoformans; 50 µg/mL (≈ 151 µM) against Staphylococcus aureus.

For `CCOC(=O)C1C(C(=O)c2cccs2)C1c1ccc(OC)cc1OC` (configuration not stated), the MIC against Aspergillus niger is 50 µg/mL (≈ 139 µM); against Aspergillus flavus, 50 µg/mL (≈ 139 µM); with Escherichia coli, 25 µg/mL (≈ 69.4 µM); against Streptococcus pyogenes it was 25 µg/mL (≈ 69.4 µM); against Cryptococcus neoformans it was 25 µg/mL (≈ 69.4 µM); with Staphylococcus aureus, 25 µg/mL (≈ 69.4 µM).

`CCOC(=O)C1C(C(=O)c2cccs2)C1c1ccc(OCC)cc1` (configuration not stated): the MIC in the data set on Aspergillus niger turned out to be 12.5 µg/mL (≈ 36.3 µM); against Aspergillus flavus, 25 µg/mL (≈ 72.6 µM); with Escherichia coli, 25 µg/mL (≈ 72.6 µM); with Streptococcus pyogenes, 25 µg/mL (≈ 72.6 µM); against Cryptococcus neoformans it was 12.5 µg/mL (≈ 36.3 µM); against Staphylococcus aureus, 12.5 µg/mL (≈ 36.3 µM).

In the case of NYSTATIN, the results for the minimal inhibitory concentration (MIC) against Aspergillus niger, in the data set with Aspergillus flavus and in the data set on Cryptococcus neoformans were 50 µg/mL, 50 µg/mL and 25 µg/mL, respectively.

Turning to `O=C(O)c1cn(C2CC2)c2cc(N3CCNCC3)c(F)cc2c1=O` [CIPROFLOXACIN], the minimum inhibitory concentration (MIC) with Escherichia coli was found to be 25 µg/mL (≈ 75.4 µM); against Streptococcus pyogenes it was 50 µg/mL (≈ 151 µM).

Take `CCOC(=O)[C@@H]1CC(=O)c2sccc2[C@H]1c1ccc(OC)cc1`: the MIC with Aspergillus niger was 25 µg/mL (≈ 75.7 µM); against Aspergillus flavus it was 50 µg/mL (≈ 151 µM); against Escherichia coli it was 50 µg/mL (≈ 151 µM); in the data set on Streptococcus pyogenes it was 25 µg/mL (≈ 75.7 µM); in the data set on Cryptococcus neoformans, 50 µg/mL (≈ 151 µM); in the data set with Staphylococcus aureus, 50 µg/mL (≈ 151 µM). The Activity in [6] is 34.09%; in [1] it was 23.92%; in [7], 13.03%; in data set [8], 30.98%; in [2] it was 20.31%; in data set [3], 15.02%. The Activity in data set [9] is reported as 24.76%; in data set [4], 26.22%; in data set [10], 17.98%; in data set [5], 16.71%.

As to `CCOC(=O)C1C(C(=O)c2cccs2)C1c1cc(OC)cc(OC)c1` (configuration not stated), the MIC was found to be 50 µg/mL (≈ 139 µM) against Aspergillus niger; 75 µg/mL (≈ 208 µM) against Aspergillus flavus; 75 µg/mL (≈ 208 µM) in the data set with Escherichia coli; 75 µg/mL (≈ 208 µM) in the data set on Streptococcus pyogenes; 50 µg/mL (≈ 139 µM) in the data set with Cryptococcus neoformans; 50 µg/mL (≈ 139 µM) in the data set on Staphylococcus aureus.

For the molecule `CCOC(=O)[C@@H]1CC(=O)c2sccc2[C@H]1c1cc(OC)cc(OC)c1`, the MIC with Aspergillus niger came out at 25 µg/mL (≈ 69.4 µM); against Aspergillus flavus it was 25 µg/mL (≈ 69.4 µM); against Escherichia coli, 12.5 µg/mL (≈ 34.7 µM); with Streptococcus pyogenes it was 25 µg/mL (≈ 69.4 µM); in the data set on Cryptococcus neoformans, 12.5 µg/mL (≈ 34.7 µM); against Staphylococcus aureus, 12.5 µg/mL (≈ 34.7 µM). Besides, the Activity in [6] was found to be 41.5%; in [1] it was 27.43%; in [7] it was 16.76%; in data set [8], 36.32%; in data set [2], 24.76%; in data set [3], 18.56%. Further, the Activity in [9] worked out at 29.65%; in [4], 31.54%; in data set [10], 20.65%; in data set [5], 19.97%.

Consider `CCOC(=O)[C@@H]1CC(=O)c2sccc2[C@H]1c1ccc(OCC)cc1`, for which the minimal inhibitory concentration (MIC) is 75 µg/mL (≈ 218 µM) against Aspergillus niger; 100 µg/mL (≈ 290 µM) against Aspergillus flavus; 50 µg/mL (≈ 145 µM) against Escherichia coli; 50 µg/mL (≈ 145 µM) against Streptococcus pyogenes; 25 µg/mL (≈ 72.6 µM) against Cryptococcus neoformans; 75 µg/mL (≈ 218 µM) against Staphylococcus aureus. The Activity is 37.99% in data set [6]; 25.43% in data set [1]; 15.43% in data set [7]; 34.13% in data set [8]; 22.87% in [2]; 17.08% in data set [3]. The Activity in [9] stood at 26.98%; in [4], 28.96%; in data set [10], 19.76%; in [5] it was 18.54%.

On to `CCOC(=O)[C@@H]1CC(=O)c2sccc2[C@H]1c1ccccc1OC`, for which the minimal inhibitory concentration (MIC) was determined as 25 µg/mL (≈ 75.7 µM) against Aspergillus niger; 50 µg/mL (≈ 151 µM) in the data set on Aspergillus flavus; 50 µg/mL (≈ 151 µM) in the data set with Escherichia coli; 50 µg/mL (≈ 151 µM) with Streptococcus pyogenes; 25 µg/mL (≈ 75.7 µM) against Cryptococcus neoformans; 25 µg/mL (≈ 75.7 µM) in the data set with Staphylococcus aureus. Also, the Activity is on record as 31.56% in [6]; 19.65% in data set [1]; 11.87% in data set [7]; 29.77% in [8]; 17.76% in data set [2]; 10.76% in data set [3]. Further, the Activity in data set [9] is recorded as 22.76%; in data set [4], 21.65%; in data set [10], 15.98%; in data set [5], 13.54%.

For the molecule `CCOC(=O)C1C(C(=O)c2cccs2)C1c1ccccc1OC` (configuration not stated), the MIC in the data set on Aspergillus niger was 75 µg/mL (≈ 227 µM); in the data set with Aspergillus flavus it was 25 µg/mL (≈ 75.7 µM); in the data set on Escherichia coli, 75 µg/mL (≈ 227 µM); against Streptococcus pyogenes it was 100 µg/mL (≈ 303 µM); against Cryptococcus neoformans, 75 µg/mL (≈ 227 µM); against Staphylococcus aureus it was 50 µg/mL (≈ 151 µM).

What is called MIC is the lowest concentration that inhibits growth of the organism.

The record behind these values is ChEMBL document CHEMBL3826896, “Synthesis of lignan conjugates via cyclopropanation: Antimicrobial and antioxidant studies” (Bioorg Med Chem Lett, 2016).
